Experiments:
[1] = Kinetics of M1 formation by pooled HLMs; assay type: in vitro ADME, human
Procedure, shortened: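 Initial-rate conditions (<20% substrate consumption). Pooled microsomes at 0.02 mg/ml with substrate from 0.05 μM upward, in 250 μl. Equilibrated 5 min at 37°C, started with NADPH, run 3 min. M1 measured by LC/MS/MS. Mean of duplicates fitted to Michaelis-Menten by nonlinear regression, with an Eadie-Hofstee plot; CLint = Vmax/Km.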

CYP2D6 = CYP2D6 (Homo sapiens, UniProt P10635); assay: DB289 consumption by recombinant CYP2D6; assay type: in vitro ADME; conditions: 3.0 μM DB289, 50 pmol/ml P450, 15 min
Sequence of CYP2D6 (P10635 whole entry): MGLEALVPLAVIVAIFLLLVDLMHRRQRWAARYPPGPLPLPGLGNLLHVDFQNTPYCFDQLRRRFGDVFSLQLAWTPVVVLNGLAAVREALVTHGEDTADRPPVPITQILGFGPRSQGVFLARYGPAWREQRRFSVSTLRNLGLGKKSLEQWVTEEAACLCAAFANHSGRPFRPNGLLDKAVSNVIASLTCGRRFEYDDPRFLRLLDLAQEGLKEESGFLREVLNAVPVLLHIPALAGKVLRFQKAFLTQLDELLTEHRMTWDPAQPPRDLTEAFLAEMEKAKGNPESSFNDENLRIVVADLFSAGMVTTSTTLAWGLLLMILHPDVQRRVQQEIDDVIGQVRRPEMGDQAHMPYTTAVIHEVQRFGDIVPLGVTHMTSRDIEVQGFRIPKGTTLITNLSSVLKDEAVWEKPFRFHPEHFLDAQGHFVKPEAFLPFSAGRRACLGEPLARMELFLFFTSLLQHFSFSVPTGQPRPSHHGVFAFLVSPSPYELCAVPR
Procedure, shortened: (§1)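 Baculovirus-insect-cell Supersomes coexpressing human P450 with NADPH-P450 reductase; the CYP2E1 enzyme also had cytochrome b5. 3.0 μM substrate, 50 pmol/ml P450 (100 pmol/ml for CYP2C8 and CYP2C9), in 100 mM phosphate pH 7.4 with 3.3 mM MgCl2 and 1 mM NADPH, 37°C, 15 min. Quenched in ice-cold acidified acetonitrile with deuterated internal standard, then LC/MS/MS. Percent consumed relative to 0 min; control Supersomes; duplicates.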

CYP3A4/5 = assay: Inhibition of P450 activities by DB289: testosterone 6β-hydroxylation; assay type: in vitro ADME, human; conditions: 3.0 μM DB289, pooled HLMs 0.25 mg/ml
Procedure, shortened: (§2)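 Test compound (3.0 μM) was preincubated 0 and 15 min with pooled microsomes (0.25 mg/ml) and 2 mM NADPH (final concentrations). A P450-selective marker substrate was then added and marker activity measured. Reference selective chemical inhibitors were run for comparison (none for CYP4A11). Solvent-only controls.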

recombinant human CYP3A4 = recombinant human CYP3A4 (Homo sapiens, UniProt P08684); assay: DB289 consumption by recombinant CYP3A4; assay type: in vitro ADME; conditions: 3.0 μM DB289, 50 pmol/ml P450, 15 min
Sequence of recombinant human CYP3A4 (P08684 2-503 limits assumed): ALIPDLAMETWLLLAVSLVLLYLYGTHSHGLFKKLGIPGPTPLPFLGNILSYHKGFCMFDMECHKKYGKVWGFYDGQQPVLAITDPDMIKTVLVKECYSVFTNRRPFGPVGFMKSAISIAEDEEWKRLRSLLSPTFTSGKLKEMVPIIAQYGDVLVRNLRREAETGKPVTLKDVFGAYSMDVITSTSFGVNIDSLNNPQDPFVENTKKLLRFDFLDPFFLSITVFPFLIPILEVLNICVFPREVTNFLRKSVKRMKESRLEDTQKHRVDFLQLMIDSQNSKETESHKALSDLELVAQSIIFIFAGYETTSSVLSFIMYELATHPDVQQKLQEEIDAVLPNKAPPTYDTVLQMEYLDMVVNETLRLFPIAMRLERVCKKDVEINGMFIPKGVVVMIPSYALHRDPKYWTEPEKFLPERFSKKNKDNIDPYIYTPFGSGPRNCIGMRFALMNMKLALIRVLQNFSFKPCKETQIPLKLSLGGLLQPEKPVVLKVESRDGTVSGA
Procedure, shortened: as §1

recombinant CYP4F2 = target: T1, recombinant CYP4F2 (Homo sapiens, UniProt P78329); assay: DB289 consumption by recombinant CYP4F2; assay type: in vitro ADME; conditions: 3.0 μM DB289, 50 pmol/ml P450, 15 min
T1 sequence (P78329 5-520): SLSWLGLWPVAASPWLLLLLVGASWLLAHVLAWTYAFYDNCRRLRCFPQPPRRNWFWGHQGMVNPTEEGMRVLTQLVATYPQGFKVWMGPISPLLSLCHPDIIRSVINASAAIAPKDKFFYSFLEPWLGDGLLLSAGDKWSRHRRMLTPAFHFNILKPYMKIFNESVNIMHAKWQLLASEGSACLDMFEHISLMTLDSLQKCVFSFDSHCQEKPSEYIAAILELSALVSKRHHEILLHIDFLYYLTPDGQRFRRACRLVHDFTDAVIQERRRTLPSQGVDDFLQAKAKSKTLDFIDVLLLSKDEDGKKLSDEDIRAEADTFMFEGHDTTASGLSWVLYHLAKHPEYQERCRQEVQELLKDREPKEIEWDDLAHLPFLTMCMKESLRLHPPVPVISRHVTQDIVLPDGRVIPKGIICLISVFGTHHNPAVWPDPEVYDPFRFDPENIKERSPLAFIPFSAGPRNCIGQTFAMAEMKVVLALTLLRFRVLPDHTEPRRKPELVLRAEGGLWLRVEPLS
Procedure, shortened: (§3)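 A second recombinant panel (Supersomes; the CYP2J2, CYP3A7 and CYP4F forms coexpressed with reductase and cytochrome b5). Each enzyme was incubated alone with 3.0 μM substrate and NADPH in pH 7.4 phosphate/MgCl2 at 37°C for 15 min. Acetonitrile quench with internal standard, centrifugation, LC/MS/MS. Percent consumed normalised to 0 min. Control Supersomes; means of duplicates.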

CYP2E1 = CYP2E1 (Homo sapiens, UniProt P05181); assay: DB289 consumption by recombinant CYP2E1; assay type: in vitro ADME; conditions: 3.0 μM DB289, 50 pmol/ml P450, 15 min
Sequence of CYP2E1 (P05181 whole entry): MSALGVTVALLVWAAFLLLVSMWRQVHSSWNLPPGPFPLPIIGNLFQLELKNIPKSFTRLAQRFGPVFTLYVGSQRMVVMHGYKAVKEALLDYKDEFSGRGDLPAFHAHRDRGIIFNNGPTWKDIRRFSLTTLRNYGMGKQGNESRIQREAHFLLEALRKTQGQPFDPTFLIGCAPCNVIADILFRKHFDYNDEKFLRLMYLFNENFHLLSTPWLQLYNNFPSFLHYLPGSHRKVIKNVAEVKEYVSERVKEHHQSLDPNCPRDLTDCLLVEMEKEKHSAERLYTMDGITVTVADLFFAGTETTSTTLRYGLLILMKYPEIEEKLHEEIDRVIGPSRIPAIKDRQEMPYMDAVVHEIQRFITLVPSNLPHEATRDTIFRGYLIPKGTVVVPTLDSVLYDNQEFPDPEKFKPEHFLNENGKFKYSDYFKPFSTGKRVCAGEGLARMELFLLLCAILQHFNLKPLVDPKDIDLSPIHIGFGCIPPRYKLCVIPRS
Procedure, shortened: as §1

CYP2A6 = CYP2A6 (Homo sapiens, UniProt P11509); assay: Inhibition of P450 activities by DB289: coumarin 7-hydroxylation; assay type: in vitro ADME; conditions: 3.0 μM DB289, pooled HLMs 0.25 mg/ml
Sequence of CYP2A6 (P11509 whole entry): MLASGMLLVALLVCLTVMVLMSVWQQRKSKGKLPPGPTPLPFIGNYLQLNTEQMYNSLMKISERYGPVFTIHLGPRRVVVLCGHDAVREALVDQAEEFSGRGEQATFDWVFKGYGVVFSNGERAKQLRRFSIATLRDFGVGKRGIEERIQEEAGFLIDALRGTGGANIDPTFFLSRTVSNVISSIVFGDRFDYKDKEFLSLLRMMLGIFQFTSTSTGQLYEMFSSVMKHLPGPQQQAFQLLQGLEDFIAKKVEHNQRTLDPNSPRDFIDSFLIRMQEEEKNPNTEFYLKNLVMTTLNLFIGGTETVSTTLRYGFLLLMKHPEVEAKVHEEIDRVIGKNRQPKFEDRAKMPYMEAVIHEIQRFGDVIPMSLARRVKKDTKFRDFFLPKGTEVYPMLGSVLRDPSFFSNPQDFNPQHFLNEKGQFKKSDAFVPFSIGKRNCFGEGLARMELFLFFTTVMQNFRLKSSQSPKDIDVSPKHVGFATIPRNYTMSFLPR
Procedure, shortened: as §2

recombinant human CYP1B1 = recombinant human CYP1B1 (Homo sapiens, UniProt Q16678); assay: DB289 consumption by recombinant CYP1B1; assay type: in vitro ADME; conditions: 3.0 μM DB289, 50 pmol/ml P450, 15 min
Sequence of recombinant human CYP1B1 (Q16678 whole entry): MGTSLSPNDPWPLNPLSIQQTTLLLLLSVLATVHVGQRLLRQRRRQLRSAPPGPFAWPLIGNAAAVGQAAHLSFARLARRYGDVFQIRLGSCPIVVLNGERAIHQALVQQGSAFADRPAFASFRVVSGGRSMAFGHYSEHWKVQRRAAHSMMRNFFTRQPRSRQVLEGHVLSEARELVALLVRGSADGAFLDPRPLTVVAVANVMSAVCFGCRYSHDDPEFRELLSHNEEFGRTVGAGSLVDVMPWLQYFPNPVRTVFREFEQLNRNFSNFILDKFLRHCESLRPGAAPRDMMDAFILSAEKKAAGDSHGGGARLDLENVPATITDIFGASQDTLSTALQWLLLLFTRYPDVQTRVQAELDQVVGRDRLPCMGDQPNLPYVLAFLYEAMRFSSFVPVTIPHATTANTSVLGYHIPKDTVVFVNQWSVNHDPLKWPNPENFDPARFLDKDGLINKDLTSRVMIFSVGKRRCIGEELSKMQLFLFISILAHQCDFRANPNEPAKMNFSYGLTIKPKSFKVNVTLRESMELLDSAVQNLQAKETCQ
Procedure, shortened: as §1

[2] = target: recombinant human CYP2C18 (Homo sapiens, UniProt P33260); assay: DB289 consumption by recombinant CYP2C18; assay type: in vitro ADME; conditions: 3.0 μM DB289, 50 pmol/ml P450, 15 min
Sequence of recombinant human CYP2C18 (P33260 26-490): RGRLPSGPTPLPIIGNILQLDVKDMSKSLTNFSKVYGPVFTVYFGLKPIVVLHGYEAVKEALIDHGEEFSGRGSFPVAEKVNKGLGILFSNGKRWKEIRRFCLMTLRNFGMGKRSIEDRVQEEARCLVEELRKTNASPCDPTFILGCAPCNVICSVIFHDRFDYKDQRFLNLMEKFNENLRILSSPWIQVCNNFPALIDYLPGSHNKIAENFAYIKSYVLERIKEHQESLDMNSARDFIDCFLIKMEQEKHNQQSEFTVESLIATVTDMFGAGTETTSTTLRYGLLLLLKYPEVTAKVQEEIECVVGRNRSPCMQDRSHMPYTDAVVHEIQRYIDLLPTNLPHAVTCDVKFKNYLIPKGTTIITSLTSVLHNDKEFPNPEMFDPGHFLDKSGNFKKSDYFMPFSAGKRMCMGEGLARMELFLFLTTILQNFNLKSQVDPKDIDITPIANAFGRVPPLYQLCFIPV

recombinant human CYP3A7 = recombinant human CYP3A7 (Homo sapiens, UniProt P24462); assay: DB289 consumption by recombinant CYP3A7; assay type: in vitro ADME; conditions: 3.0 μM DB289, 50 pmol/ml P450, 15 min
Sequence of recombinant human CYP3A7 (P24462 whole entry): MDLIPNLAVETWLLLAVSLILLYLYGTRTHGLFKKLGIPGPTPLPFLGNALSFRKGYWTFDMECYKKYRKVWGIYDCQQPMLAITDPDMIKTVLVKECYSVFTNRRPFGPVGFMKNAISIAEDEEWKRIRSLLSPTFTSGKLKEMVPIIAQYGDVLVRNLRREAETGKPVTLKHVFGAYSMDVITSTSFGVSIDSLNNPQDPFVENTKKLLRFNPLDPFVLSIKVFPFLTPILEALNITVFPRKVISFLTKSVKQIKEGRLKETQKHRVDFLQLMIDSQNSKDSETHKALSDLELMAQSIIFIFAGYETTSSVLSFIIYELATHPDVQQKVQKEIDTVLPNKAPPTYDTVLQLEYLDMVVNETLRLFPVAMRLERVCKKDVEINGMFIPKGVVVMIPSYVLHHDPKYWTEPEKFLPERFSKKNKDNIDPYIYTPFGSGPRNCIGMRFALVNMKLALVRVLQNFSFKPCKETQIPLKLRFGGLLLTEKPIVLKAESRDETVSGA
Procedure, shortened: as §3

[3] = target: recombinant human CYP4F3A (Homo sapiens, UniProt Q08477); assay: DB289 consumption by recombinant CYP4F3A; assay type: in vitro ADME; conditions: 3.0 μM DB289, up to 120 min
Sequence of recombinant human CYP4F3A (Q08477 whole entry): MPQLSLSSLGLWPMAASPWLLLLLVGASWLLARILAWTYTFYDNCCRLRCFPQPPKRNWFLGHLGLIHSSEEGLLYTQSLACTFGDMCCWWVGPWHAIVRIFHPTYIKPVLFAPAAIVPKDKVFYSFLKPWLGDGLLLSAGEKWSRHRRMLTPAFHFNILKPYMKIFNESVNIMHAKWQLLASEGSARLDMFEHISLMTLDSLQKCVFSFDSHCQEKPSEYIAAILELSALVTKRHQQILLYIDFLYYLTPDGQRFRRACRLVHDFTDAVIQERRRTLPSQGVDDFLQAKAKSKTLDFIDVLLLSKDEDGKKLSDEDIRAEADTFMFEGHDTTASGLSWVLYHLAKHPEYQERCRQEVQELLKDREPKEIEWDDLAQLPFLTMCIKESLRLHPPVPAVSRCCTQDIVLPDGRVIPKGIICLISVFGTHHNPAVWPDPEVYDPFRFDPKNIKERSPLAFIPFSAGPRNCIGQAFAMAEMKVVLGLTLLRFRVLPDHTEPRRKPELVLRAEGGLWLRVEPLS

CYP2C19 [4] = target: T2, CYP2C19 (Homo sapiens, UniProt P33261); assay: Inhibition of P450 activities by DB289: S-mephenytoin 4′-hydroxylation; assay type: in vitro ADME; conditions: 3.0 μM DB289, pooled HLMs 0.25 mg/ml
T2 sequence (P33261 whole entry): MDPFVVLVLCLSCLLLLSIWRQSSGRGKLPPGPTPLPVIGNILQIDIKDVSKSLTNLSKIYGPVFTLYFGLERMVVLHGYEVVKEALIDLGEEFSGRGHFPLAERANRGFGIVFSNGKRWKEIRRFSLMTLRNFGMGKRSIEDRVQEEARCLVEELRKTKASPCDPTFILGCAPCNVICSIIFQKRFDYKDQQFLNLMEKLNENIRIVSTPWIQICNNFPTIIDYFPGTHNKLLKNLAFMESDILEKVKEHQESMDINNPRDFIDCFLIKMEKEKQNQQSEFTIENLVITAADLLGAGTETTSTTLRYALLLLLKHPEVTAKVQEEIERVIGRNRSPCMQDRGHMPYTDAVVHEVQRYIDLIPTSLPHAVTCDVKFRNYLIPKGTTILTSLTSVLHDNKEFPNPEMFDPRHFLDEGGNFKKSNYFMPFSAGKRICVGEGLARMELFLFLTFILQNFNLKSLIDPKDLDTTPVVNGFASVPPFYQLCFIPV
Procedure, shortened: as §2

CYP2C19 [5] = target: T2, CYP2C19; assay: DB289 consumption by recombinant CYP2C19; assay type: in vitro ADME; conditions: 3.0 μM DB289, 50 pmol/ml P450, 15 min
Procedure, shortened: as §1

recombinant human CYP2C8 = recombinant human CYP2C8 (Homo sapiens, UniProt P10632); assay: DB289 consumption by recombinant CYP2C8; assay type: in vitro ADME; conditions: 3.0 μM DB289, 100 pmol/ml P450, 15 min
Sequence of recombinant human CYP2C8 (P10632 whole entry): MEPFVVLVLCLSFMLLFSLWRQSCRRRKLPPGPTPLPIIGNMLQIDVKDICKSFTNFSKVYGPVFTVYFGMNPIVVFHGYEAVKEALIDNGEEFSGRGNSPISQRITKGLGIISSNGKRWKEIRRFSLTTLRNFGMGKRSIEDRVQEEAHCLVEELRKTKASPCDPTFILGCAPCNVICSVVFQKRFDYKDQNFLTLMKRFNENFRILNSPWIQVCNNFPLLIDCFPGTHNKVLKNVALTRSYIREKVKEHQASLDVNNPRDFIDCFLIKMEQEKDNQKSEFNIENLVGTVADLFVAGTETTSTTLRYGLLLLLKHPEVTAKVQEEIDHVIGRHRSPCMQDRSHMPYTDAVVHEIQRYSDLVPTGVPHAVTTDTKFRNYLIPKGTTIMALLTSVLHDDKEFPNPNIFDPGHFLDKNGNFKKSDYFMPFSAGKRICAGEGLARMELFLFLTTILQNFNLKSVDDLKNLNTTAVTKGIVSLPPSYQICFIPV
Procedure, shortened: as §1

CYP2J2 = target: T3, CYP2J2 (Homo sapiens, UniProt P51589); assay: DB289 consumption by recombinant CYP2J2; assay type: in vitro ADME; conditions: 3.0 μM DB289, 50 pmol/ml P450, 15 min
T3 sequence (P51589 1-502): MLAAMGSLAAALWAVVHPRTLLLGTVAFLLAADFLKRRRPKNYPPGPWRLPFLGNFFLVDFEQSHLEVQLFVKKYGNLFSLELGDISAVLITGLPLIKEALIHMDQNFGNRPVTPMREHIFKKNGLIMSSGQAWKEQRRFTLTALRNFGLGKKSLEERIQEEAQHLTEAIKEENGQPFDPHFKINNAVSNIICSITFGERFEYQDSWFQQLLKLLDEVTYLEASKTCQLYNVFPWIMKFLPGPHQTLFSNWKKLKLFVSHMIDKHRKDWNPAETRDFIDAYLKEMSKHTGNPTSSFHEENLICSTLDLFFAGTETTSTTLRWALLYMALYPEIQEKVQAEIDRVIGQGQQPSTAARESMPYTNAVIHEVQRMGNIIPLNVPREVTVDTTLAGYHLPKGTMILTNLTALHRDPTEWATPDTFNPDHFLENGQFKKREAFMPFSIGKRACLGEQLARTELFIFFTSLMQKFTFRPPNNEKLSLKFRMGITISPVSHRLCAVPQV
Procedure, shortened: as §3

Vmax ([1]; DB289 O-demethylation in HLMs): 3770 pmol/min/mg protein
Vmax ([1]; M1 formation, 0.02 mg/ml HLM, 3 min): 3.8 nmol/min/mg protein
Vmax ([1]; M1 formation, 0.02 mg/ml HLM, 3 min, total P450): 10.5 nmol/min/nmol P450
percentage of substrate consumed (CYP2D6): 9%
inhibition of CYP3A activity (CYP3A4/5): minimal to no inhibition
percentage of substrate consumed (recombinant human CYP3A4): 18%
percentage of substrate consumed (recombinant CYP4F2): 98%
percentage of substrate consumed (CYP2E1): 7%
inhibition of CYP2A6 activity (CYP2A6): minimal to no inhibition
percentage of substrate consumed (recombinant human CYP1B1): 46%
percentage of substrate consumed [2]: less than 5%
percentage of substrate consumed (recombinant human CYP3A7): less than 5%
DB289 consumption [3]: little DB289 consumption
inhibition of CYP2C19 activity (CYP2C19 [4]): minimal to no inhibition
percentage of substrate consumed (CYP2C19 [5]): less than 5%
percentage of substrate consumed (recombinant human CYP2C8): 5%
percentage of substrate consumed (CYP2J2): 85%
SMILES: CON=C(N)c1ccc(-c2ccc(-c3ccc(C(N)=NOC)cc3)o2)cc1 [DB289, 2,5-bis(4-amidinophenyl)furan-bis-O-methylamidoxime]

Source: PMC2077835 (Drug metabolism and disposition: the biological fate of …, 2006)
